# Data from ChEMBL document CHEMBL4819088, “Synthesis and in vivo screening of isosteviol derivatives as new cardioprotective agents” (2021).
# Active and inactive are the calls of the source. The rule behind the calls is not given here.
# Experiments:
# Danio rerio [1] = species: Danio rerio; experiment: Prevention of doxorubicin-induced Zebrafish mortality assessed as survival rate at 40 uM incubated for 48 hrs by inverted fluorescence microscopy (reference value: 52%); assay type: functional
# Danio rerio [2] = species: Danio rerio; experiment: Prevention of doxorubicin-induced Zebrafish mortality assessed as survival rate at 5 uM incubated for 48 hrs by inverted fluorescence microscopy (reference value: 52%); assay type: functional
# Danio rerio [3] = species: Danio rerio; experiment: Prevention of doxorubicin-induced Zebrafish mortality assessed as increase in survival rate incubated for 48 hrs by inverted fluorescence microscopy; assay type: functional, organism-based; conditions: dose 5-40 µM
# In short: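 Wild-type embryos, 24 hpf, 20 per well in 1 mL egg water, exposed to DOX (100 μM) with or without test compound (5, 15, 40 μM) for 48 h. Survival scored at 96 hpf by inverted fluorescence microscopy; no motion on touch, or loss of atrial and ventricular contractility, counted as dead. Mean ± S.D., n = 4.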
# Danio rerio [4] = species: Danio rerio; experiment: Prevention of doxorubicin-induced Zebrafish mortality assessed as survival rate at 15 uM incubated for 48 hrs by inverted fluorescence microscopy (reference value: 52%); assay type: functional
# Danio rerio [5] = species: Danio rerio; experiment: Cardioprotective activity against doxorubicin-induced (cmlc2:GFP) transgenic Zebrafish assessed as protection of heart measured after 48 hrs; assay type: functional, organism-based; conditions: dose 20-60 µM
# In short: (§1)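 Tg(cmlc2:GFP) embryos, 24 hpf, 20 per well, exposed to DOX (80 μM) with or without test compound at its optimum concentration for 48 h. At 72 hpf, heart rate, fractional shortening, stroke volume and cardiac output were derived from fluorescence imaging of atrium and ventricle. Mean ± S.D., n = 4.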
# Danio rerio [6] = species: Danio rerio; experiment: Cardioprotective activity in (cmlc2:GFP) transgenic Zebrafish assessed as prevention of doxorubicin-induced heart shape change measured after 48 hrs; assay type: functional, organism-based
# H9c2 [7] = experiment: Cardioprotective activity against rat H9c2 cells assessed as inhibition of doxorubicin-induced mitochondrial membrane potential loss incubated for 48 hrs by JC1 staining based confocal microscopy; conditions: dose 1-10 µM
# H9c2 [8] = experiment: Cardioprotective activity against rat H9c2 cells assessed as inhibition of doxorubicin-induced ROS production preincubated for 48 hrs followed by loading with DCFDA dye for 40 mins by DCF-DA probe based fluorescence assay; assay type: functional, cell-based; conditions: dose 1-10 µM
# In short: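 H9c2 cells exposed for 48 h with or without test compound, then loaded with DCFH-DA (5 μM final, in DMEM) for 40 min at 37 °C. Cells washed three times with PBS; DCF fluorescence read by confocal microscopy as the ROS level. Mean ± S.D., n = 3.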
# Danio rerio [9] = species: Danio rerio; experiment: Cardioprotective activity against Zebrafish assessed as reduction in doxorubicin-induced increase in natriuretic peptide mRNA level by qRT-PCR analysis; assay type: functional, organism-based; conditions: dose 20-40 µM
# In short: (§2)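 Zebrafish embryos, either controls or exposed to doxorubicin with or without test compound. ANP and cTnT mRNA levels measured relative to control. Mean ± S.D., n = 4.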
# H9c2 [10] = experiment: Cardioprotective activity against doxorubicin-induced rat H9c2 cells assessed as protection of cell damage measured after 48 hrs by CCK8 assay; assay type: functional, cell-based; conditions: dose 0.5-12.5 µM
# In short: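 H9c2 cells grown in DMEM with 10% FBS and penicillin/streptomycin at 37 °C, 5% CO2, used at 70% confluence. Exposed to DOX (10 μM) with or without test compound (0.5–12.5 μM) for 48 h. CCK-8 (0.5 mg/mL) then added for 4 h to read viability.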
# Danio rerio [11] = species: Danio rerio; experiment: Cardioprotective activity against Zebrafish assessed as reduction in doxorubicin-induced increase in Cardiac troponin T mRNA level by qRT-PCR analysis; assay type: functional, organism-based; conditions: dose 20-40 µM; in short: as §2
# Danio rerio [12] = species: Danio rerio; experiment: Cardioprotective activity against doxorubicin-induced (cmlc2:GFP) transgenic Zebrafish assessed as protection of heart function loss measured after 48 hrs; assay type: functional, organism-based; conditions: dose 20-60 µM; in short: as §1
# Danio rerio [13] = species: Danio rerio; experiment: Cardioprotective activity in (cmlc2:GFP) transgenic Zebrafish assessed as reduction in doxorubicin-induced cardiac impairment measured after 48 hrs; assay type: functional, organism-based; in short: as §1
# Danio rerio [14] = experiment: Cardioprotective activity in (cmlc2:GFP) transgenic Zebrafish assessed as reduction in doxorubicin-induced cardiac edema measured after 48 hrs; assay type: functional, organism-based
SMILES,Activity (Danio rerio [1]),Activity (Danio rerio [2]),Activity (Danio rerio [4]),other results
COc1ccc(CC(=O)OC[C@@H]2[C@@H](O)[C@@]3(C)CC[C@H]4[C@]5(C)CCC[C@@](C)(C(=O)O)[C@H]5CC[C@@]24C3)cc1,>70%,–,–,–
C[C@@H]1CC(=O)NN=C1c1ccc(NN=C(C#N)C#N)cc1 [LEVOSIMENDAN],74%,58%,69%,Activity (Danio rerio [3]): Dose-Dependent Effect
COc1ccc(C(=O)OC[C@@H]2[C@@H](O)[C@@]3(C)CC[C@H]4[C@]5(C)CCC[C@@](C)(N)[C@H]5CC[C@@]24C3)c(OC)c1OC,Active,–,–,–
COc1ccc(C(=O)OC[C@@H]2[C@@H](O)[C@@]3(C)CC[C@H]4[C@]5(C)CCC[C@@](C)(C(=O)O)[C@H]5CC[C@@]24C3)cc1,>70%,–,–,–
COc1ccc(C(=O)OC[C@@H]2C(=O)[C@@]3(C)CC[C@H]4[C@]5(C)CCC[C@@](C)(N)[C@H]5CC[C@@]24C3)c(OC)c1OC,98%,–,–,Activity (Danio rerio [5]): Dose-Dependent Effect; Activity (Danio rerio [6]): Dose-Dependent Effect; Activity (H9c2 [7]): Dose-Dependent Effect; Activity (Danio rerio [3]): Dose-Dependent Effect; Activity (H9c2 [8]): Dose-Dependent Effect; Activity (Danio rerio [9]): Dose-Dependent Effect; Activity (H9c2 [10]): Dose-Dependent Effect; Activity (Danio rerio [11]): Dose-Dependent Effect; Activity (Danio rerio [12]): Dose-Dependent Effect; Activity (Danio rerio [13]): Dose-Dependent Effect; Activity (Danio rerio [14]): Dose-Dependent Effect
CC(=O)OC[C@@H]1C(=O)[C@@]2(C)CC[C@H]3[C@]4(C)CCC[C@@](C)(C(=O)O)[C@H]4CC[C@@]13C2,inactive,–,–,–
COc1ccc(COC(=O)[C@]2(C)CCC[C@@]3(C)[C@@H]4CC[C@@]5(C)C[C@]4(CC[C@@H]32)CC5=O)cc1,–,–,60%,–
C[C@]12CC[C@H]3[C@]4(C)CCC[C@@](C)(N)[C@H]4CC[C@@]3(C1)[C@H](CO)[C@H]2O,inactive,–,–,–
Cc1ccc(S(=O)(=O)OC[C@@H]2C(=O)[C@@]3(C)CC[C@H]4[C@]5(C)CCC[C@@](C)(C(=O)O)[C@H]5CC[C@@]24C3)cc1,60%,60%,60%,–
C[C@]12CC[C@H]3[C@]4(C)CCC[C@@](C)(C(=O)O)[C@H]4CC[C@@]3(C1)[C@H](COC(=O)C1CCCCC1)[C@H]2O,inactive,–,–,–
COc1cc(C(=O)OC[C@@H]2C(=O)[C@@]3(C)CC[C@H]4[C@]5(C)CCC[C@@](C)(C(=O)O)[C@H]5CC[C@@]24C3)cc(OC)c1OC,68%,68%,68%,Activity (Danio rerio [5]): Dose-Dependent Effect; Activity (Danio rerio [6]): Dose-Dependent Effect; Activity (Danio rerio [3]): Dose-Dependent Effect; Activity (Danio rerio [12]): Dose-Dependent Effect; Activity (Danio rerio [13]): Dose-Dependent Effect; Activity (Danio rerio [14]): Dose-Dependent Effect
C[C@]12CC[C@H]3[C@]4(C)CCC[C@@](C)(C(=O)O)[C@H]4CC[C@@]3(C1)[C@H](CO)[C@H]2O,60%,60%,60%,–
COc1ccc(C(=O)OC[C@@H]2C(=O)[C@@]3(C)CC[C@H]4[C@]5(C)CCC[C@@](C)(C(=O)O)[C@H]5CC[C@@]24C3)c(OC)c1OC,77%,77%,77%,Activity (Danio rerio [5]): Dose-Dependent Effect; Activity (Danio rerio [6]): Dose-Dependent Effect; Activity (Danio rerio [3]): Dose-Dependent Effect; Activity (Danio rerio [12]): Dose-Dependent Effect; Activity (Danio rerio [13]): Dose-Dependent Effect; Activity (Danio rerio [14]): Dose-Dependent Effect
COc1cccc(C(=O)OC[C@@H]2C(=O)[C@@]3(C)CC[C@H]4[C@]5(C)CCC[C@@](C)(C(=O)O)[C@H]5CC[C@@]24C3)c1OC,70%,–,–,–
COc1ccc(C(=O)OC[C@@H]2C(=O)[C@@]3(C)CC[C@H]4[C@]5(C)CCC[C@@](C)(C(=O)O)[C@H]5CC[C@@]24C3)cc1OC,Active,–,–,Activity (Danio rerio [1]; record 2): >70%
C[C@@]12CC[C@@H]3[C@@](CC[C@H]4[C@@]3(C)CCC[C@@]4(C)C(=O)OCc3ccccc3)(CC1=O)C2,–,60%,–,–
COc1ccc(C(=O)OC[C@@H]2[C@@H](O)[C@@]3(C)CC[C@H]4[C@]5(C)CCC[C@@](C)(C(=O)O)[C@H]5CC[C@@]24C3)cc1OC,>70%,–,–,–
COc1cc(C(=O)OC[C@@H]2C(=O)[C@@]3(C)CC[C@H]4[C@]5(C)CCC[C@@](C)(N)[C@H]5CC[C@@]24C3)cc(OC)c1OC,87%,–,–,Activity (Danio rerio [5]): Dose-Dependent Effect; Activity (Danio rerio [6]): Dose-Dependent Effect; Activity (Danio rerio [3]): Dose-Dependent Effect; Activity (Danio rerio [12]): Dose-Dependent Effect; Activity (Danio rerio [13]): Dose-Dependent Effect; Activity (Danio rerio [14]): Dose-Dependent Effect
C[C@]12CC[C@H]3[C@]4(C)CCC[C@@](C)(N)[C@H]4CC[C@@]3(C1)[C@H](COC(=O)c1cccnc1)[C@H]2O,Active,–,–,–
C[C@@]12CC[C@@H]3[C@@](CC[C@H]4[C@@]3(C)CCC[C@@]4(C)C(=O)O)(CC1=O)C2 [ISOSTEVIOL],inactive,57%,inactive,Activity (Danio rerio [5]): Dose-Dependent Effect; Activity (Danio rerio [6]): Dose-Dependent Effect; Activity (Danio rerio [12]): Dose-Dependent Effect; Activity (Danio rerio [13]): Dose-Dependent Effect; Activity (Danio rerio [14]): Dose-Dependent Effect
COC(=O)[C@]1(C)CCC[C@@]2(C)[C@@H]3CC[C@@]4(C)C[C@]3(CC[C@@H]21)CC4=O,60%,–,–,–
Cc1ccc(S(=O)(=O)OC[C@@H]2[C@@H](O)[C@@]3(C)CC[C@H]4[C@]5(C)CCC[C@@](C)(C(=O)O)[C@H]5CC[C@@]24C3)cc1,60%,60%,60%,–
COc1ccc(C(=O)OC[C@@H]2[C@@H](O)[C@@]3(C)CC[C@H]4[C@]5(C)CCC[C@@](C)(N)[C@H]5CC[C@@]24C3)cc1,Active,–,–,–
C=C1C(=O)[C@@]2(C)CC[C@@H]3[C@]1(CC[C@H]1[C@@]3(C)CCC[C@@]1(C)C(=O)O)C2,26%,50%,38%,–
COc1cc(C(=O)OC[C@@H]2[C@@H](O)[C@@]3(C)CC[C@H]4[C@]5(C)CCC[C@@](C)(N)[C@H]5CC[C@@]24C3)cc(OC)c1OC,Active,–,–,–
COc1cccc(C(=O)OC[C@@H]2[C@@H](O)[C@@]3(C)CC[C@H]4[C@]5(C)CCC[C@@](C)(N)[C@H]5CC[C@@]24C3)c1OC,Active,–,–,–
C[C@]12CC[C@H]3[C@]4(C)CCC[C@@](C)(C(=O)O)[C@H]4CC[C@@]3(C1)[C@H](COC(=O)C1CCCCC1)C2=O,inactive,–,–,–
C[C@@]12CC[C@@H]3[C@@](CC[C@H]4[C@@]3(C)CCC[C@@]4(C)N)(CC1=O)C2,–,85%,–,Activity (Danio rerio [5]): Dose-Dependent Effect; Activity (Danio rerio [6]): Dose-Dependent Effect; Activity (Danio rerio [3]): Dose-Dependent Effect; Activity (Danio rerio [12]): Dose-Dependent Effect; Activity (Danio rerio [13]): Dose-Dependent Effect; Activity (Danio rerio [14]): Dose-Dependent Effect
CC(=O)OC[C@@H]1[C@@H](O)[C@@]2(C)CC[C@H]3[C@]4(C)CCC[C@@](C)(C(=O)O)[C@H]4CC[C@@]13C2,inactive,–,–,–
